Source: ChEMBL document CHEMBL1133501, “Conformationally constrained anesthetic steroids that modulate GABA(A) receptors” (J Med Chem, 2000)

Tests used:
Mus musculus = assay: Hypnotic dose required to cause a loss of righting reflex for a minimum period of 30 s in 50 percent of treated mice after intravenous administration.; format: functional
Procedure, shortened: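 Mice given steroid intravenously. The endpoint was loss of righting reflex lasting at least 30 s. The dose producing this in 50% of treated mice (HD50) was derived by probit analysis and expressed in µmol·kg-1.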

[1] = target: GABA-A receptor; anion channel; assay: Inhibition of binding of tert-butyl bicyclophosphorothionate ([35 S]TBPS) at Gamma-aminobutyric acid A receptor from rat whole brain membranes; format: cell membranes, Membrane

| SMILES | HD50 (Mus musculus) [µM/kg] | IC50 [1] [nM] |
| --- | --- | --- |
| C[C@]12CC[C@@H](O)C[C@@H]1CC[C@@H]1[C@@H]2CC[C@]2(C)[C@@H](C(=O)CO)CC[C@@H]12 | 18.5 | 192 |
| C[C@]12CC[C@@H](O)C[C@@H]1CC[C@@H]1[C@@H]2CC[C@@]2(C)[C@H]1CC[C@@]21CCO1 | 62.8 | 232 |
| C[C@]12CC[C@@H](O)C[C@H]1CC[C@@H]1[C@@H]2CC[C@@]2(C)[C@H]1C[C@@H]1O[C@@H]12 | 38 | 159 |
| C[C@]12CC[C@@H](O)C[C@@H]1CC[C@@H]1[C@@H]2CC[C@@]2(C)[C@H]1C[C@@H]1CO[C@@H]12 | 146.9 | 2530 |
| C[C@]12CC[C@@H](O)C[C@@H]1CC[C@@H]1[C@@H]2CC[C@]2(C)[C@@H]3O[C@@H]3C[C@@H]12 | 68.4 | 5350 |
| C[C@]12CC[C@@H](O)C[C@@H]1CC[C@@H]1[C@@H]2CC[C@@]2(C)[C@H]1C[C@@H]1O[C@@H]12 | 17.3 | 255 |
| C[C@]12CC[C@@H](O)C[C@@H]1CC[C@@H]1[C@@H]2CC[C@@]2(C)[C@H](C#N)CC[C@@H]12 | 114.9 | 1240 |
| C[C@]12CC[C@H]3[C@@H](CC[C@H]4CC(O)CC[C@@]43C)[C@@H]1CC(=O)C2 (stereo not given in full) | 134.7 | – |
| CO[C@H]1CC[C@H]2[C@@H]3CC[C@H]4C[C@H](O)CC[C@]4(C)[C@H]3CC[C@]12C | 23.1 | 210 |
| C[C@]12CC[C@@H](O)C[C@@H]1CC[C@@H]1[C@@H]2CC[C@@]2(C)[C@H]1CC[C@@]21CO1 | 19.8 | 55 |
| C[C@]12CC[C@@H](O)C[C@H]1CC[C@@H]1[C@@H]2CC[C@@]2(C)[C@H]1CC[C@@]21CO1 | 22.6 | 221 |
| CC(=O)[C@H]1CC[C@H]2[C@@H]3CC[C@H]4C[C@H](O)CC[C@]4(C)[C@H]3C(=O)C[C@]12C [ALFAXALONE] | 6.3 | – |
| C[C@]12CC[C@@H](O)C[C@@H]1CC[C@@H]1[C@@H]2CC[C@]2(C)[C@@H](O)CC[C@@H]12 [ANDROSTANDIOL] | 239.4 | 1870 |
| C[C@]12CC[C@@H](O)C[C@@H]1CC[C@@H]1[C@@H]2CC[C@]2(C)C(=O)CC[C@@H]12 [ANDROSTERONE] | 68.9 | 1370 |
| CC(=O)[C@H]1CC[C@H]2[C@@H]3CC[C@H]4C[C@H](O)CC[C@]4(C)[C@H]3CC[C@]12C [BREXANOLONE] | 10 | 155 |
| CC(=O)[C@H]1CC[C@H]2[C@@H]3CC[C@@H]4C[C@H](O)CC[C@]4(C)[C@H]3CC[C@]12C [ELTANOLONE] | 9.5 | 145 |
